Assay results from ChEMBL document CHEMBL1155262, “A new class of anticonvulsants possessing 6 Hz activity: 3,4-dialkyloxy thiophene bishydrazones” (Eur J Med Chem, 2009).
Calls of active or inactive are those of the source. No cut-off for these calls is given here.

What was measured:
Mus musculus [1] = assay: Anticonvulsant activity in mouse CF1 albino assessed as inhibition of subcutaneous metrazole-induced seizure at 300 mg/kg, ip after 0.5 hrs; type: functional, organism-based; parameters: dose 300 mg/kg
Mus musculus [2] = assay: Anticonvulsant activity in mouse CF1 albino assessed as inhibition of maximal electric shock-induced seizure at 300 mg/kg, ip after 0.5 hrs; type: functional, organism-based; parameters: dose 300 mg/kg
Outline: (§1)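 Male CF-1 albino mice (18–25 g); compound suspended in 0.5% methyl cellulose/water or PEG 200, given i.p. at 30, 100 and 300 mg/kg (0.01 mL/g). Tested 0.5 or 4 h after dosing. Protection = abolition of hind limb tonic extensor component of MES seizure.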

Mus musculus [3] = assay: Anticonvulsant activity in ip dosed mouse CF1 albino assessed as inhibition of maximal electric shock-induced seizure after 4 hrs; type: functional; outline: as §1
Mus musculus [4] = assay: Anticonvulsant activity in mouse CF1 albino assessed as inhibition of subcutaneous metrazole-induced seizure at 300 mg/kg, ip after 4 hrs; type: functional, organism-based; parameters: dose 300 mg/kg
Mus musculus [5] = assay: Neurotoxicity against mouse CF1 albino assessed as minimal motor impairment at 300 mg/kg, ip after 0.5 hrs by rotord test; type: toxicity, organism-based; parameters: dose 300 mg/kg, route intraperitoneal; conditions: in vivo
Outline: (§2)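 Rotorod minimal motor impairment in male CF-1 albino mice (18–25 g) after i.p. dosing at 30, 100 or 300 mg/kg in 0.5% methyl cellulose/water or PEG 200. Mice placed on a rod rotating at 6 rpm at 0.5 or 4 h. Value is minimum dose causing impairment in at least one mouse.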

Mus musculus [6] = assay: Neurotoxicity against mouse CF1 albino assessed as minimal motor impairment at 300 mg/kg, ip after 4 hrs by rotord test; type: toxicity, organism-based; parameters: dose 300 mg/kg, route intraperitoneal; conditions: in vivo; outline: as §2
Mus musculus [7] = assay: Anticonvulsant activity in mouse CF1 albino assessed as inhibition of maximal electric shock-induced seizure at 300 mg/kg, ip after 4 hrs; type: functional, organism-based; parameters: dose 300 mg/kg; outline: as §1
Mus musculus [8] = assay: Neurotoxicity against ip dosed mouse CF1 albino assessed as minimal motor impairment after 0.5 hrs by rotord test; type: toxicity, organism-based; conditions: in vivo; outline: as §2
Mus musculus [9] = assay: Anticonvulsant activity in mouse CF1 albino assessed as inhibition of minimal electric shock-induced seizure at 100 mg/kg, ip after 0.25 hrs; type: functional, organism-based; parameters: dose 100 mg/kg
Outline: (§3)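 6 Hz psychomotor seizure model in male CF-1 albino mice dosed i.p. Four mice per time point (0.25, 0.5, 1, 2, 4 h) received corneal-electrode current of 32 mA for 3 s. Untreated mice show a minimal clonic phase followed by stereotyped automatistic behaviour. Results given as number protected out of 4.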

Mus musculus [10] = assay: Anticonvulsant activity in mouse CF1 albino assessed as inhibition of minimal electric shock-induced seizure at 100 mg/kg, ip after 2 hrs; type: functional, organism-based; parameters: dose 100 mg/kg; outline: as §3
Mus musculus [11] = assay: Anticonvulsant activity in mouse CF1 albino assessed as inhibition of minimal electric shock-induced seizure at 100 mg/kg, ip after 4 hrs; type: functional, organism-based; parameters: dose 100 mg/kg; outline: as §3
Mus musculus [12] = assay: Anticonvulsant activity in ip dosed mouse CF1 albino assessed as inhibition of subcutaneous metrazole-induced seizure after 0.5 hrs; type: functional
Mus musculus [13] = assay: Neurotoxicity against ip dosed mouse CF1 albino assessed as minimal motor impairment after 4 hrs by rotord test; type: toxicity, organism-based; conditions: in vivo; outline: as §2
Mus musculus [14] = assay: Anticonvulsant activity in mouse CF1 albino assessed as inhibition of minimal electric shock-induced seizure at 50 mg/kg, ip after 0.5 hrs; type: functional, organism-based; parameters: dose 50 mg/kg; outline: as §3
Mus musculus [15] = assay: Anticonvulsant activity in mouse CF1 albino assessed as inhibition of minimal electric shock-induced seizure at 50 mg/kg, ip after 1 hr; type: functional, organism-based; parameters: dose 50 mg/kg; outline: as §3
Mus musculus [16] = assay: Anticonvulsant activity in mouse CF1 albino assessed as inhibition of minimal electric shock-induced seizure at 50 mg/kg, ip after 2 hrs; type: functional, organism-based; parameters: dose 50 mg/kg; outline: as §3
Mus musculus [17] = assay: Anticonvulsant activity in mouse CF1 albino assessed as inhibition of minimal electric shock-induced seizure at 50 mg/kg, ip after 4 hrs; type: functional, organism-based; parameters: dose 50 mg/kg; outline: as §3
Mus musculus [18] = assay: Anticonvulsant activity in mouse CF1 albino assessed as inhibition of minimal electric shock-induced seizure at 50 mg/kg, ip after 0.25 hrs; type: functional, organism-based; parameters: dose 50 mg/kg; outline: as §3
Mus musculus [19] = assay: Anticonvulsant activity in mouse CF1 albino assessed as inhibition of minimal electric shock-induced seizure at 30 mg/kg, ip after 0.25 hrs; type: functional, organism-based; parameters: dose 30 mg/kg; outline: as §3
Mus musculus [20] = assay: Anticonvulsant activity in mouse CF1 albino assessed as inhibition of minimal electric shock-induced seizure at 30 mg/kg, ip after 0.5 hrs; type: functional, organism-based; parameters: dose 30 mg/kg; outline: as §3
Mus musculus [21] = assay: Anticonvulsant activity in mouse CF1 albino assessed as inhibition of minimal electric shock-induced seizure at 30 mg/kg, ip after 1 hr; type: functional, organism-based; parameters: dose 30 mg/kg; outline: as §3
Mus musculus [22] = assay: Anticonvulsant activity in mouse CF1 albino assessed as inhibition of minimal electric shock-induced seizure at 30 mg/kg, ip after 2 hrs; type: functional, organism-based; parameters: dose 30 mg/kg; outline: as §3
Mus musculus [23] = assay: Anticonvulsant activity in ip dosed mouse CF1 albino assessed as inhibition of maximal electric shock-induced seizure after 0.5 hrs; type: functional; outline: as §1
Mus musculus [24] = assay: Anticonvulsant activity in ip dosed mouse CF1 albino assessed as inhibition of subcutaneous metrazole-induced seizure after 4 hrs; type: functional

Row | Structure (SMILES) | Activity (Mus musculus [1]) | Activity (Mus musculus [2]) | Activity (Mus musculus [4]) | Activity (Mus musculus [5]) | Activity (Mus musculus [6]) | Activity (Mus musculus [7]) | Activity (Mus musculus [8]) [mg/kg] | also measured
1 | C/C(=N\NC(=O)c1sc(C(=O)N/N=C(\C)c2cccs2)c(OCc2ccccc2)c1OCc1ccccc1)c1cccs1 | inactive | inactive | inactive | Not Active | Not Active |  |  | Activity (Mus musculus [3]): 300 mg/kg
2 | CCCOc1c(C(=O)NN)sc(C(=O)NN)c1OCCC | inactive | inactive | inactive |  | Not Active | inactive | 100 | 
3 | COc1cc(/C=N/NC(=O)c2sc(C(=O)N/N=C/c3cc(OC)c(OC)c(OC)c3)c3c2OCCO3)cc(OC)c1OC | inactive | inactive | inactive |  | Not Active | inactive | 300 | 
4 | CCCOc1c(C(=O)N/N=C(/C)c2ccsc2Br)sc(C(=O)N/N=C(/C)c2ccsc2Br)c1OCCC |  |  |  |  |  |  |  | Activity (Mus musculus [9]): inactive; Activity (Mus musculus [10]): inactive; Activity (Mus musculus [11]): inactive
5 | CCCOc1c(C(=O)N/N=C/c2cc([N+](=O)[O-])ccc2Br)sc(C(=O)N/N=C/c2cc([N+](=O)[O-])ccc2Br)c1OCCC | inactive | inactive | inactive |  | Not Active | inactive | 300 | 
6 | CCCCCCCOc1c(C(=O)N/N=C/c2cc(OC)c(OC)c(OC)c2)sc(C(=O)N/N=C/c2cc(OC)c(OC)c(OC)c2)c1OCCCCCCC |  |  |  |  |  |  |  | Activity (Mus musculus [9]): inactive
7 | O=C(N/N=C/c1ccc2c(c1)Cc1ccccc1-2)c1sc(C(=O)N/N=C/c2ccc3c(c2)Cc2ccccc2-3)c2c1OCCO2 |  | inactive | inactive | Not Active | Not Active | inactive |  | Activity (Mus musculus [12]): 300 mg/kg
8 | CCCOc1c(C(=O)N/N=C/c2ccc(N(C)C)cc2)sc(C(=O)N/N=C/c2ccc(N(C)C)cc2)c1OCCC | inactive | inactive | inactive |  |  | inactive | 100 | Activity (Mus musculus [13]): 300 mg/kg
9 | CCCOc1c(C(=O)N/N=C/c2ccccc2OC)sc(C(=O)N/N=C/c2ccccc2OC)c1OCCC | inactive | inactive | inactive |  | Not Active | inactive | 100 | 
10 | CCCOc1c(C(=O)N/N=C/c2ccc(C(=O)O)cc2)sc(C(=O)N/N=C/c2ccc(C(=O)O)cc2)c1OCCC | inactive | inactive | inactive |  | Not Active | inactive | 100 | 
11 | CCCCCCCOc1c(C(=O)N/N=C/c2ccccc2)sc(C(=O)N/N=C/c2ccccc2)c1OCCCCCCC |  | inactive | inactive | Not Active | Not Active | inactive |  | Activity (Mus musculus [14]): inactive; Activity (Mus musculus [15]): inactive; Activity (Mus musculus [16]): inactive; Activity (Mus musculus [17]): inactive; Activity (Mus musculus [12]): 300 mg/kg; Activity (Mus musculus [11]): inactive; Activity (Mus musculus [18]): inactive
12 | O=C(N/N=C/c1ccccc1)c1sc(C(=O)N/N=C/c2ccccc2)c(OCc2ccccc2)c1OCc1ccccc1 | inactive |  |  | Not Active | Not Active | inactive |  | Activity (Mus musculus [19]): inactive; Activity (Mus musculus [20]): inactive; Activity (Mus musculus [21]): inactive; Activity (Mus musculus [22]): inactive; Activity (Mus musculus [23]): 300 mg/kg; Activity (Mus musculus [24]): 300 mg/kg
